Source: ChEMBL document CHEMBL4118079, “Discovery of novel naphthoquinone derivatives as inhibitors of the tumor cell specific M2 isoform of pyruvate kinase” (Eur J Med Chem, 2017)

What was measured:
[1] = target: Pyruvate kinase PKM (Homo sapiens, UniProt P14618); experiment: Inhibition of recombinant human N-terminal His-tagged PKM2 expressed in Escherichia coli BL21 preincubated for 15 mins followed by PEP/NADH addition measured at 30 secs interval for 3 to 6 mins by fluorescent PK-LDH assay
Chain of Pyruvate kinase PKM (P14618 whole entry): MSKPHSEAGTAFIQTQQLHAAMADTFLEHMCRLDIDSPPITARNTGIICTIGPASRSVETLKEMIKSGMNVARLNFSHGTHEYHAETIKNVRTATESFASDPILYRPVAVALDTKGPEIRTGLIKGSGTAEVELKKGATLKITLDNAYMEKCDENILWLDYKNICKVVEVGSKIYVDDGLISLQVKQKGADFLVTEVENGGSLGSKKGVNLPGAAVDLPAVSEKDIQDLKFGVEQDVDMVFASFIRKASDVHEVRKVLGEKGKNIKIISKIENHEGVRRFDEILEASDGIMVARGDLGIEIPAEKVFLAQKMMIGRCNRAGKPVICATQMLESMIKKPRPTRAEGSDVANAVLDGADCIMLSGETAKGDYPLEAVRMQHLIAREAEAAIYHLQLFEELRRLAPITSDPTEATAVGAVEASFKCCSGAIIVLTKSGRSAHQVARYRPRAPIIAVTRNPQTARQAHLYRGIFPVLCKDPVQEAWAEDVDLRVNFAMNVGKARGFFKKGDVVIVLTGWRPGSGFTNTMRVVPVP
In short: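 Human PKM2 with an N-terminal His tag, expressed in E. coli BL21 and Ni-agarose purified. Enzyme and compound preincubated 15 min in 50 mM Tris–HCl pH 7.5, 10 mM KCl, 5 mM MgCl2. NADH fluorescence read kinetically every 30 s for 3–6 min. IC50.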

[2] = Selectivity index, ratio of IC50 for human BEAS2B cells to IC50 for human NCI-H1299 cells; type: toxicity; conditions: BEAS2B cells and NCI-H1299 cells, read-out: Ratio IC50
[3] = test system: NCI-H1299; experiment: Antiproliferative activity against human NCI-H1299 cells after 48 hrs by MTS assay; type: functional, cell-based; conditions: NCI-H1299, 48 h
In short: (§1)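 Cells kept in RPMI 1640 with 9% FBS at 37°C, 5% CO2. 5000 cells/well seeded, left 12 h, then exposed to a range of compound concentrations or DMSO (negative control) for 48 h. MTS added, 3 h at 37°C, absorbance read at 490 nm. IC50 ± SD.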

[4] = test system: HCT-116; experiment: Antiproliferative activity against human HCT116 cells after 48 hrs by MTS assay; type: functional, cell-based; conditions: HCT-116, 48 h; in short: as §1
[5] = test system: HeLa; experiment: Antiproliferative activity against human HeLa cells after 48 hrs by MTS assay; type: functional, cell-based; in short: as §1
[6] = test system: BEAS-2B; experiment: Cytotoxicity against human BEAS2B cells assessed as reduction in cell viability after 48 hrs by MTS assay; type: cell-based; in short: as §1
[7] = test system: NCI-H1299; experiment: Antiproliferative activity against human NCI-H1299 cells after 48 hrs in presence of PKM2 activator FBP by MTS assay; type: functional, cell-based; conditions: NCI-H1299, 48 h
In short: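 H1299 cells in RPMI 1640 with 9% FBS at 37°C, 5% CO2. 5000 cells/well, 12 h attachment, then 48 h treatment at graded concentrations with FBP (100 µM) added. MTS read-out (3 h, 37°C, A490). IC50 ± SD.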

[8] = species: Homo sapiens; experiment: Selectivity ratio of IC50 for recombinant human N-terminal His-tagged PKM1 expressed in Escherichia coli BL21 to IC50 for recombinant human N-terminal His-tagged PKM2 expressed in Escherichia coli BL21
[9] = species: Homo sapiens; experiment: Selectivity ratio of IC50 for recombinant human N-terminal His-tagged PKL expressed in Escherichia coli to IC50 for recombinant human N-terminal His-tagged PKM2 expressed in Escherichia coli BL21

SMILES	IC50 [1] [nM]	selectivity ratio [2]	IC50 [3] [nM]	IC50 [4] [nM]	IC50 [5] [nM]	IC50 [6] [nM]	IC50 [7] [nM]	Ratio IC50 [8]	Ratio IC50 [9]
O=C1C=C(CSC(=S)N2CCCCC2)C(=O)c2ccccc21	1740	9.4	2060	2370	920	19300			
CCN(CC)C(=S)SCC1=C(C)C(=O)c2ccccc2C1=O	8780	17	890	410	390	15100	1580		
CC(C)=CC[C@@H](O)C1=CC(=O)c2c(O)ccc(O)c2C1=O [SHIKONIN]		2.9	1880	1840	2450	5360		1.5	4.5
CC1=C(CSC(=S)N(C)C2CCCCC2)C(=O)c2ccccc2C1=O	5080		11300	10600	13600				
CC1=C(CSC(=S)NN2CCCCC2)C(=O)c2ccccc2C1=O	> 20000		4370	7360	10400				
O=C1C=C(CSC(=S)N2CCOCC2)C(=O)c2ccccc21	4230		5690	3680	2390				
CC1=C(CSC(=S)N2CCN(C)CC2)C(=O)c2ccccc2C1=O	14200		2440	2840	1570				
CC1=C(CSC(=S)N2CCOCC2)C(=O)c2ccccc2C1=O	15200		1230	800	950				
CCN(CC)CCNC(=S)SCC1=C(C)C(=O)c2ccccc2C1=O	> 20000		3970	3370	5780				
CC1=C(CSC(=S)N2CCCC2)C(=O)c2ccccc2C1=O	19700		1640	1460	880				
CC1=C(CSC(=S)N2CCSC2)C(=O)c2ccccc2C1=O	5280		3280	1750	1960				
CC1=C(SC(=S)N2CCOCC2)C(=O)c2ccccc2C1=O	8500		3270	2280	2140				
CC1=C(CSC(=S)N2CCSCC2)C(=O)c2ccccc2C1=O	5890	8.6	1190	890	320	10500			
CC1=C(CSC(=S)NCc2ccccc2)C(=O)c2ccccc2C1=O	2210		4840	1720	1300				
CC1=C(CSC(=S)NN2CCN(C)CC2)C(=O)c2ccccc2C1=O	> 20000		> 20000	2000	3920				
CC1=C(CSC(=S)N2CC(C)OC(C)C2)C(=O)c2ccccc2C1=O (centres undefined)	11700		1470	1100	870				
